# Screening data as filed in PubChem.
# Diaphorase inh: counter-screen for diaphorase-based assays: diaphorase inhibitors and chemical oxidizers. diaphorase resazurin-to-resorufin fluorescence, NADH, 16 min; bacterial (C. kluyveri) enzyme, not human. AID 1217. inhibition, % at 20 µM. hit rate 0.69% among 190,000;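 active means primary screen inhibition at 20 µM above a set limit, cut at about 50% in these data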
#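 Benchmarks: positive control wells lacking NADH, neutral wells with DMSO only. System: bacterial diaphorase enzyme (C. kluyveri). Input: 0.14 U/mL diaphorase, enzyme working solution. Detection: resorufin fluorescence, excitation 544 nm, emission 590 nm. Times: 16-min room-temperature incubation before reading.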
# ROMK mod: human ROMK K+ channel modulation, primary screen. AID 1918. Tet-inducible ROMK, thallium flux fluorescence; actives lie on both sides. hit rate 2% among 130,000. B-score at 10 µM. P48048;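 active means signal ratio slope over the read window, or its plate-corrected B-score, at least 3 SD from the plate mean, either direction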;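 further: B-score of the F/F0 ratio slope over 7 to 12 s after thallium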
# Lmaj promast: reduces viability of Leishmania major promastigotes; resazurin fluorescence viability; inhibition, % at 10 µM; hit rate 9% among 200,000; AID 1063; in the data active means inhibition above about 50%;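 further: promastigotes grown with compound for 44 hours at 28 °C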
# Diaph act CS: counter-screen for diaphorase-based assays: diaphorase activators and chemical reducers; Diaphorase/resazurin coupled assay, resorufin fluorescence, 16 min; active compounds read high; 1 = vehicle wells, 0 = NADH-free wells; activation factor at 20 µM; hit rate 0.005% among 190,000;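 active means diaphorase activity raised at least twofold by the compound at 20 µM; inactive means activation factor below 2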
#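 Measured by – red resorufin fluorescence at 544/590 nm excitation/emission · Test system – Clostridium kluyveri diaphorase, purified enzyme · Incubation – reaction time 16 min, room temperature · Buffer or medium – 50 mM HEPES pH 7.4 with 4.542 mM MgCl2, 0.005% Tween 20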
# KCC2 mod: modulates chloride dependent transport by human KCC2 | Q9H2X9 | KCC2 cells, thallium flux FluoZin-2 fluorescence | B-score of Tl+ flux slope (higher = more flux/activation; lower = inhibition) at 10 µM | hit rate 2.2% among 190,000 | AID 1456;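 active means thallium flux slope and its plate-corrected score both differing from the plate sample mean at a set confidence after two filtering rounds, in either direction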;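 further: slope of fluorescence scaled to starting intensity during 10 to 20 s after thallium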
# WT yeast gro inh: growth inhibition of WT yeast, mitochondrial fusion screen. mitochondrial fusion phenotypic screen, WT strain. inhibition, % at 10 µM. hit rate 2.1% among 190,000; in the data active means inhibition above about 58%; tested in S. cerevisiae
# Hits are given with their value; - = inactive; . = no result shown. Only some compounds are listed: those with a hit (about 12% of all), similar ones and a draw of the others.
SMILES,Diaphorase inh,ROMK mod,Lmaj promast,Diaph act CS,KCC2 mod,WT yeast gro inh
Cc1ccc(NS(=O)(=O)c2ccc(N3CCN(c4ccc(O)cc4)CC3)c([N+](=O)[O-])c2)c(C)c1,-,-,98,-,-,-
COc1ccc(CNC(=O)CN(Cc2ccccc2)S(=O)(=O)c2ccc(Cl)cc2)cc1,-,.,98,-,-,-
CCN1CCc2nc(NC(=O)C(c3ccccc3)c3ccccc3)sc2C1,-,-,-,-,-,-
COc1ccccc1C(=O)C1CCCN(Cc2cn[nH]c2C2CCCCC2)C1 (stereo not drawn),-,-,-,-,-,-
CCc1ccc2nc3sc(C(=O)O)cc3cc2c1,-,.,-,-,-,-
COc1cc(/C=C/c2ccc(O)cc2)cc(OC)c1,-,.,.,-,-,58.4
Clc1cccc(OCCN2CCN(CCOc3cccc(Cl)c3)CC2)c1,-,-,99.3,-,-,-
O=C(NCCN1CCN(C(=O)Nc2ccccc2)CC1)Nc1ccccc1,-,.,-,-,.,-
COc1ccc(C2CC(=O)C3=C(C2)Nc2ncnn2C3c2ccccc2)cc1 (stereo not drawn),-,-,91,-,.,-
O=C(NC(=S)Nc1cc(S(=O)(=O)N2CCOCC2)ccc1N1CCOCC1)C1CCCC1,-,-,-,-,-,-
Cc1cccc(-n2c(=O)c3c(n4cnnc24)-c2ccccc2CC32CCCCC2)c1,-,.,-,-,-,74.2
CC(C)=CC(=O)OCC(=O)Nc1cc(C)cc(C)c1,-,-,-,-,-,-
CNc1oc(-c2cccs2)nc1S(=O)(=O)c1ccccc1,-,-,-,-,-,-
S=c1[nH]nc(-c2ccccc2)n1/N=C/C=C/c1ccco1,-,.,-,-,-,-
CCOc1ccccc1NC(C)C(=O)Nc1cc(C(F)(F)F)ccc1N1CCOCC1 (stereo not drawn),-,.,-,-,-,69
Cc1ccccc1-c1ncc(CN2CCN(C3CCCCC3)C(CCO)C2)cn1 (stereo not drawn),-,-,56,-,.,-
Cc1ccc(NC(=O)COC(=O)c2ccc(Cl)cc2)cc1S(=O)(=O)N(C)C,-,-,-,-,-,-
CCC(CC)NC(=O)Cc1ccccc1OC,-,-,-,-,.,-
Cc1[nH]c2c(C)cccc2c1CN1CCC(CO)(Cc2ccccc2)CC1,.,.,.,.,-,.
CCc1ccccc1NC(=S)N1CCC(C(=O)c2ccc(F)cc2)CC1,-,.,-,-,.,-
CC(=O)Nc1ccc(NC(=O)C(C)OC(=O)/C=C/c2cn(-c3ccccc3)nc2-c2cccnc2)cc1 (stereo not drawn),-,-,-,-,-,-
Cn1cc(CN2CCCC(C(=O)c3ccc(-c4ccccc4)cc3)C2)cn1 (stereo not drawn),-,-,91,-,-,-
CCCCCCCC[n+]1cccc(C(=O)N(CC)CC)c1,-,-,61,-,-,-
OCCC1CN(Cc2nc(-c3ccccc3)cs2)CCN1CCc1ccccc1 (stereo not drawn),-,-,86.7,-,-,-
COc1ccccc1-n1c(=S)[nH]c2c(sc(=S)n2-c2ccccc2C)c1=O,-,-,-,-,-,-
SMILES,Diaphorase inh,ROMK mod,Lmaj promast,Diaph act CS,KCC2 mod,WT yeast gro inh
CC(C)CN(CCC(=O)O)CC(C)C,-,.,-,-,.,-
CCn1cc(CN2CCCC(C(=O)c3ccc(-c4ccccc4)cc3)C2)cn1 (stereo not drawn),-,-,86,-,-,-
COc1ccc(C(=O)Cc2cc(OC)c(OC)cc2C(=O)c2ccccc2F)cc1OC,-,-,-,-,-,-
O=C(O)c1cc(-c2c[nH]c3ccccc23)nc2ccc3ccccc3c12,-,-,-,-,-,-
OC(COCc1ccc2c(c1)OCO2)CN1CCN(Cc2ccccc2)CC1 (stereo not drawn),-,.,89,-,-,-
O=C(CCc1ccccc1)Nc1nnc(-c2cccs2)o1,-,.,57,-,.,-
CC(=O)C1=C(O)CC(c2ccccc2)CC1=NCCc1c(C)[nH]c2ccc(C)cc12 (stereo not drawn),-,-,-,-,-,-
Cc1cc(NC(=O)CSc2nc(C3CCCCC3)nc3ccccc23)no1,-,.,-,-,-,-
COc1ccc(OC)c(NC(=O)CCN2CCCCCC2)c1,-,-,-,-,-,-
COc1cc(NC(=O)CCCl)cc(-n2cnnn2)c1,-,.,-,-,-,-
CCCc1[nH]nc2c1C(c1ccc(O)cc1OCC)C(C#N)=C(N)O2 (stereo not drawn),-,-4.5,56,-,-,-
O=[N+]([O-])c1cc(S(=O)(=O)Nc2ccccc2)ccc1N1CCN(c2ccc(O)cc2)CC1,-,-,79,-,-,-
COc1cccc(NC(=O)c2cc(CN3C(=O)c4ccccc4C3=O)ccc2OC)c1,-,.,88.7,-,-,-
COC(=O)c1ccccc1N/C=C/C(=O)c1ccc(Br)cc1,-,-,73.4,-,-,-
CC(C)N(C(=O)CS(=O)(=O)c1ccc(Cl)c(Cl)c1)C(C)C,-,-,85,-,-,-
CC(C)=CCN1CCN(Cc2cccn2-c2nccs2)CC1CCO (stereo not drawn),-,.,-,-,-,-
O=C(CC1S/C(=N/N=C/c2cccs2)NC1=O)Nc1ccccc1F (stereo not drawn),-,-,-,-,-,-
CC(C)C(NC(=O)C12CC3CC(CC(C3)C1)C2)C(=O)O (stereo not drawn),-,-,52,-,-,-
Cc1c[n+](C)ccc1CC1C([N+](=O)[O-])=C[N-]c2ncnn21 (stereo not drawn),-,-,-,-,-,-
CCCCC(=O)Nc1ccc(NC(=O)c2cccs2)cn1,.,-,83,.,-,-
O=C(COc1ccc(Br)cc1)Nc1ccncc1,-,-,-,-,-,-
CSc1cc(/C=N/O)c(SC)s1,-,-,-,-,-,-
COc1ccc(-n2nnnc2SCC(=O)c2cccc(OC)c2)cc1,-,-,-,-,-,-
Cc1ccc(C)c(C(=O)COC(=O)c2cc([N+](=O)[O-])ccc2NCCO)c1,-,.,-,-,-,60.1
CCn1cnc2scc(-c3ccccc3)c2c1=O,-,.,-,-,-,-
CC1CCCN(C(=S)Nc2ccc3nc4n(c(=O)c3c2)CCCCC4)C1 (stereo not drawn),-,-,-,-,-,-
COc1ccc(Cl)cc1N(CC(=O)Nc1ccc2c(c1)OCCO2)S(C)(=O)=O,-,.,-,-,.,-
CC(C)(C)n1nnnc1C(c1cccnc1)N1CCN(c2cccc(C(F)(F)F)c2)CC1 (stereo not drawn),-,.,94.8,-,-,-
Cc1onc(-c2ccccc2)c1C(=O)N1CCN(c2ncccn2)CC1,-,-,-,-,-,-
COc1ccc(CNC(=O)c2cc(-c3cc(C)cc(C)c3O)n[nH]2)cc1,.,.,.,.,-,.
